Only some compounds are listed: those with a hit (about 0.58% of all), similar ones and a draw of the others.
miR-122 sensor: inhibitors of miR-122 in Huh7 cells; Huh7 miR-122 Renilla luciferase sensor, 48 h; neutral wells = 0, positive control = 100; activation (reporter increase), % at 12.5 µM; AID 602342; actives 0.3% (n = 340,000);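 active = mean replicate activation score at least 90 and every replicate individually at or above 90; inconclusive = only one of the two criteria met; inactive = neither criterion met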;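 note: higher luciferase means less miR-122 activity so hits act as miR-122 inhibitors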
ERp5 inh: inhibitors of human ERp5 | ERp5 insulin aggregation, absorbance 650 nm, 90 min | Q15084 | inhibition, % at 9.99 µM | actives 0.05% (n = 350,000);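 active = mean replicate inhibition above about 25%, with every replicate also reaching it, limit read from the data, passing the limit was not always enough; inconclusive = only one of those two criteria met; inactive = neither criterion met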
PglD DTNB: PglD (C. jejuni) enzyme inhibition; purified PglD enzyme, DTNB colorimetric CoA detection; inhibition, % at 12.5 µM; actives 0.098% (n = 360,000); AID 602405; in the data active = inhibition above about 16%, passing the limit was not always enough; inconclusive = no clear call, values can overlap the other calls
PvdQ acylase: P. aeruginosa PvdQ acylase inhibition | purified PvdQ acylase, fluorescence plate reader | inhibition, % at 10 µM | actives 0.063% (n = 340,000); in the data active = inhibition above about 30%, passing the limit was not always enough; inconclusive = no clear call, values can overlap the other calls
PDI turbidity: PDI (human) enzyme inhibition. PDI insulin aggregation turbidity, A650, 90 min. actives 0.052% (n = 350,000). P07237. inhibition, % at 10 µM;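 active = mean inhibition across replicates of 30% or more, whatever share of single replicates reach that level; inconclusive = mean inhibition below 30% while every single replicate reaches 30%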
Target sequence (P07237 whole entry, looked up): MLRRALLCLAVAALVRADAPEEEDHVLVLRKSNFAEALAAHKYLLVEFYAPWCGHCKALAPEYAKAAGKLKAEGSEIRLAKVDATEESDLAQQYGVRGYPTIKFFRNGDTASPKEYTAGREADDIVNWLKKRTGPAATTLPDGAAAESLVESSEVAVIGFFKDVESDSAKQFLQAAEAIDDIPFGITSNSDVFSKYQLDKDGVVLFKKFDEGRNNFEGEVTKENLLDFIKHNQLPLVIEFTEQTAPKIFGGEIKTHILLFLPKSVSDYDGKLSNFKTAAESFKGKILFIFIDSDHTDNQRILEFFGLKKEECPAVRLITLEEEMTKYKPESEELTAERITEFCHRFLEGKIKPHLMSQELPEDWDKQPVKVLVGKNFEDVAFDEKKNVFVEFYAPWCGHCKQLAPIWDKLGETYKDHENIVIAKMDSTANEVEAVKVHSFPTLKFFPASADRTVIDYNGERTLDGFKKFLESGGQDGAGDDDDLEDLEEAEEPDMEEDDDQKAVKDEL
Cneo AK release: Cryptococcus neoformans lysis via adenylate kinase release; C. neoformans lysis, adenylate kinase release luminescence, 4 h; normalised: neutral wells 0, clomiphene wells 100; lysis activity, % at 15 µM; actives 0.2% (n = 360,000); AID 651654;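 active = mean lysis activity across replicates of at least 80%, whatever share of replicates individually reach that level; inactive = mean lysis activity below 80%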
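read-out = cell lysis signal | test system = log-phase Cryptococcus neoformans yeast cells | input = cells at 5 × 10^6 per mL | medium = fresh YPD growth medium | signal = luminescent adenylate kinase detection reagent | timing = 4 h at 37 °C static, read 1 h later | dosing = single dose | controls = Clomiphene as positive lysis control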
PglD inh SP: blocks Campylobacter jejuni PglD acetyltransferase activity. shares compounds with PglD DTNB. Purified C. jejuni PglD, DTNB absorbance 412 nm. inhibition, % at 20 µM. 320 tested, under 10 active. AID 743156;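 active = mean inhibition across replicates of at least 20% with every single replicate also at 20% or more; inconclusive = mean inhibition at least 20% but some replicate falls below 20%; inactive = mean inhibition under 20% and not all replicates reach it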;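 note: initial rate of CoA release by acetyl transfer from AcCoA to the UDP-4-amino sugar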
Numbers stand for hits; - = inactive; ? = inconclusive; . = no result shown.

SMILES	miR-122 sensor	ERp5 inh	PglD DTNB	PvdQ acylase	PDI turbidity	Cneo AK release	others
CC1OC(OC2CC(O)C3(CO)C4C(O)CC5(C)C(C6=CC(=O)OC6)CCC5(O)C4CCC3(O)C2)C(O)C(O)C1O (stereo not given)	-	-	-	-	.	-
COc1cccc(NP(=O)(Oc2ccc(Cl)cc2)Oc2ccc(Cl)cc2)c1	.	.	.	-	-	.
COc1ccc(-c2ccc3c(c2)CN(C(=S)NCCc2ccccc2)Cc2cnnn2-3)cc1	119	-	-	.	.	-
CCn1nc(-c2cccs2)nc2c(=O)n(C)c(=O)nc1-2	-	.	-	-	?	-
CCCNS(=O)(=O)c1ccc(OCC(=O)N2CCN(Cc3ccc4c(c3)OCO4)CC2)c(C)c1	.	-	.	-	-	.
CC(=O)N1[C@@H]2c3ccc(-c4cccc(C(=O)N(C)C)c4)c(=O)n3C[C@H]1[C@H](CO)[C@H]2C(=O)O	.	-	.	.	.	.
CC=Cc1ccc2n(c1=O)C[C@H]1[C@H](CO)[C@@H](C(=O)OC)[C@@H]2N1C(=O)CC (mixture of isomers)	.	-	-	.	.	-
COC(=O)[C@@H]1[C@@H](CO)[C@@H]2Cn3c(ccc(C4=CCCCC4)c3=O)[C@H]1N2Cc1ccccc1OC	.	-	.	.	.	.
Cc1cc(C)cc(N2C(=O)/C(=C\c3ccc(N4CCN(C)CC4)o3)C(=O)NC2=S)c1	-	.	76	.	-	-	PglD inh SP=-
Cc1ccc(C(=O)Nc2ccc(Cl)cc2C(=O)c2ccccc2)cc1	114	.	-	-	-	-
O=P(Nc1ccccc1)(Nc1ccccc1)Oc1ccc(Cl)cc1	322	-	-	-	-	-
O=C(O)[C@H]1[C@H](CO)[C@H]2Cn3c(ccc(-c4cncnc4)c3=O)[C@@H]1N2C(=O)NC1CCCC1	-	-	-	.	.	-
CCCNS(=O)(=O)c1ccc(OCC(=O)N2CCN(Cc3ccc4c(c3)OCO4)CC2)cc1	-	.	29	-	-	-	PglD inh SP=-
C[C@@H]1O[C@@H](O[C@H]2C[C@@H](O)[C@]3(CO)[C@H]4[C@H](O)C[C@]5(C)[C@@H](C6COC(=O)C6)CC[C@]5(O)[C@@H]4CC[C@]3(O)C2)[C@H](O)[C@H](O)[C@H]1O (stereo not given in full)	114	-	-	-	-	-
COc1ccc(C#Cc2ccc([C@H]3[C@H](CO)N4CCCCN(C(=O)Cc5cccnc5)C[C@@H]34)cc2)cc1	-	27	-	.	.	-
CCn1nc(/C=C/c2ccccc2)nc2c(=O)n(C)c(=O)nc1-2	-	38	.	-	-	.
CC=Cc1ccc2n(c1=O)C[C@@H]1[C@@H](CO)[C@H](C(=O)N(C)C)[C@H]2N1C (mixture of isomers)	.	-	-	.	.	-
CC(=O)OC1(C)CC(C)C(=O)C(C(O)CC2CC(=O)NC(=O)C2)C1 (stereo not given)	-	-	-	-	.	98
